Screens (PubChem BioAssay)
STAT3 inh = STAT3 signaling inhibition. U3A cells, IL-6 STAT3-luciferase reporter, luminescence; host cell line lacks STAT1. inhibition, % at 5.5 µM. hit rate 0.89% among 190,000. AID 862;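 active = inhibition above the mean inhibition across all screened compounds plus 3 SD, cut at about 44% in these data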;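 note: 0% = DMSO only wells and 100% = 100 µM nifuroxazide control wells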
TNF death inh = TNF-alpha cell death inhibition in Jurkat FADD-/- cells. AID 463075. hit rate 0.068% among 220,000. activation (protection from cell death), % at 10 µM. Jurkat FADD-/- TNF necroptosis rescue, ATP luminescence, 24 h; 0 = TNF only, 100 = no-TNF cells;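 active = activation, meaning protection from cell death, of at least 50% relative to plate controls; inactive = activation below 50%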;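 note: necroptosis triggered by 40 ng/mL TNF-alpha added together with compound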
STAT1 blocker = STAT1 signaling inhibition; NIH 3T3 STAT1-luciferase reporter, IFN-gamma, luminescence; inhibition, % at 5.5 µM; hit rate 0.35% among 200,000;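 active = inhibition above a set limit, the mean inhibition across all tested compounds plus 3 SD, cut at about 34% in these data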;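 note: 0% = IFN-gamma with DMSO and 100% = IFN-gamma with 300 µM nifuroxazide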
STAT3 act = activators of IL-6 induced STAT3 signaling | activation (% of control), % at 5.6 µM | AID 871 | U3A cells, IL-6 STAT3-luciferase reporter, luminescence; 100% = signal with IL-6 EC80 alone | hit rate 0.91% among 190,000;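 active = activation above the screen-wide mean of compound activation plus 3 SD, cut at about 130% in these data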;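 note: 0% = background luminescence of wells with medium and substrate only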
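Material: human STAT1-deficient U3A cells with stable STAT3-luciferase reporter / Probe or stimulus: IL-6 stimulus at 33 ng/mL final / Schedule: 1 h compound pre-exposure, 6 h IL-6 stimulation, 37 °C / Technique: luminescence / Read-out basis: percent of IL-6-only median luminescence / Control set: IL-6-only high control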
zVAD death inh = L929 zVAD cell death inhibition; L929 zVAD necroptosis rescue, ATP luminescence, 24 h; with zVAD 60 µM; viability rescue, % at 10 µM; hit rate 0.38% among 220,000; AID 1377;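 active = activation, scaled between plate controls, above about 75%, limit read from the data; inactive = activation under that limit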;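 note: 0% = zVAD with DMSO and 100% = DMSO alone without zVAD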
The depositor's hits bear a star; . = no result given. An excerpt weighted towards active compounds, which were near 2.1% of everything screened.

SMILES	STAT3 inh	TNF death inh	STAT1 blocker	STAT3 act	zVAD death inh
Cc1ccc(NC(=O)Nc2ccccc2CC[N+](=O)[O-])cc1	-30	1	-3	133*	0
COc1ccc(/C=N/NC(=O)c2[nH]c3ccc(Br)cc3c2-c2ccccc2)cc1	-59	-9	-30	152*	-1
O=C1NCCCC2c3cc(O)c4ccccc4c3OC12N1CCCCC1 (centres undefined)	63*	-6	-6	47	20
OC1CCN(c2c3c(nc4cc(-c5ccc(F)cc5)nn24)CCC3)CC1	21	-2	5	85	1
N/C(=N\OC(=O)c1cccc2ccccc12)c1cccnc1	-39	-1	-33	136*	4
COc1ccc(-c2nc(-c3ccccn3)no2)cc1	109*	-11	96*	8	1
CN(C)CCOC(=O)NCC12CC3CC(CC(C3)C1)C2	.	5	.	.	2
Cc1ccc(-n2nc(C)c3c2OC(N)=C(C#N)C3c2ccco2)cc1 (centres undefined)	-36	-5	-2	140*	0
CC(C)c1ccc(/C=N/Nc2ccc(C(=O)O)cc2)cc1	84*	0	65*	29	2
c1ccc(-c2nc(-c3ccncc3)no2)cc1	9	-2	-41	94	0
CCOc1ccc(-c2cc(C(=O)O)c3ccccc3n2)c(OCC)c1	-38	-2	-4	135*	0
CC(C)(C)NC(=O)NC(=O)CSc1nnc(COc2ccccc2Cl)o1	3	-1	-8	102	74
Cc1nc(Nc2nc(=O)c3ccccc3n2C)nc2c(C)cccc12	-40	-2	1	142*	0
Cc1ccc(OCC(=O)c2cc(C)n(Cc3cccs3)c2C)c([N+](=O)[O-])n1	52*	-2	43*	60	0
N#CCC(=O)N/N=C/c1ccc(OCC(=O)Nc2ccc(F)cc2)cc1	19	1	-6	88	0
FC(F)(F)c1cnc(NNC(=S)Nc2ccc(Cl)cc2)c(Cl)c1	17	0	6	88	0
CCCCNC(=O)N1CCc2ccccc2C1	2	3	-7	103	0
CCC(C)c1ccc(NC(=O)c2cnn3c(C(F)F)cc(C)nc23)cc1 (centres undefined)	12	-1	-5	94	25
O=c1[nH]c2ccc(Cl)cc2c(O)c1Cc1ccccc1	-1	0	-8	102	-2
Cc1ccc(C(C(=O)NC(C)(C)C)N(C(=O)c2csnn2)c2cccc(F)c2)o1 (centres undefined)	-3	-1	-4	106	0
COc1cc2[nH]c3c(=O)n4c(nc3c2cc1OC)SCCC4	77*	-8	48*	36	67
CCn1c(SCC(=O)N2c3ccccc3Sc3ccc(Cl)cc32)nc2c1c(=O)n(C)c(=O)n2C	-6	-5	3	107	0
Cc1ccc(N=Nc2c(O)n(CN3CCOCC3)c3ccccc23)cc1	-39	-3	-70	137*	85*
Cc1c(NS(=O)(=O)c2cccs2)cccc1-c1nc2cccnc2s1	.	-1	.	.	0
CCCCCCN1C=CC(=C2C(=O)c3ccccc3C2=O)C=C1	100*	1	81*	16	50
SMILES	STAT3 inh	TNF death inh	STAT1 blocker	STAT3 act	zVAD death inh
O=C(COC(=O)/C=C/c1ccccc1[N+](=O)[O-])NCC1CCCO1 (centres undefined)	1	-1	8	102	9
O=C(CCCc1cccs1)Nc1nc2c(s1)CCCC2	-36	1	-7	133*	-1
O=C(c1cccc(S(=O)(=O)N2CCOCC2)c1)N(Cc1ccc(F)cc1)Cc1ccco1	-29	0	1	134*	-1
CCCCOC(=O)Nc1ccc(S(=O)(=O)Nn2cnnc2)cc1	5	3	4	101	4
COCCn1c(C)cc(C2=NNC(=NC(C)(C)C)SC2)c1C	-12	-3	-20	117	4
CCCCNC(=S)N/N=C1\C(=O)c2cccc3cccc1c23	24	-1	3	85	-1
CC(C)(C)C(=O)Nc1cc2nn(-c3ccccc3)nc2cc1Cl	104*	-2	83*	15	0
Cc1cc(OC(=O)c2ccccc2Br)cc(=O)n1C	26	-2	39*	83	0
N#CC1=C(SCC(=O)Nc2nccs2)NC(=O)CC1c1ccccc1 (centres undefined)	10	75*	-2	96	82*
Cc1ccccc1-c1ccc(C(=O)NCc2ccccc2)o1	0	1	0	97	7
CCC(CC)NC(=O)c1ccc(Cl)cc1	8	0	5	96	0
CCn1cc(C(=O)N2CCc3ccccc32)c(=O)c2cc(S(=O)(=O)N3CCCC3)ccc21	-26	-1	2	133*	.
COc1cc(SC)ccc1C(=O)Nc1ncc(C)s1	100*	3	90*	16	7
CCS(=O)(=O)Nc1cc(-c2nc3cccnc3s2)ccc1C	-71	0	-39	162*	49
CC(Sc1nnc(NCc2ccccc2)s1)C(=O)Nc1ccc2c(c1)C(=O)c1ccccc1C2=O (centres undefined)	2	80*	-27	106	4
O=C(/C=C/Nc1cccc([N+](=O)[O-])c1)c1cccs1	-54	-9	-43	146*	0
O=C1CC(c2ccc(S(=O)(=O)N3CCN(c4ccccc4)CC3)cc2)CN1 (centres undefined)	1	-1	1	102	1
O=C(NC1CCCCC1)C(c1ccc2ncccc2c1)N(Cc1ccc2c(c1)OCO2)C(=O)c1cccs1 (centres undefined)	0	-3	36*	105	0
Oc1[nH]c2ccccc2c1N=Nc1ccccc1F	-69	1	-58	154*	61
Oc1ccccc1Nc1ncnc2c1oc1ccccc12	-66	-2	-11	158*	0
c1ccc(CCNc2ncnc3sccc23)nc1	36	-5	-1	73	1
Cc1cc(C)n(-c2ccc(C(=O)Nc3nc4ccccc4s3)cc2)n1	6	-2	-80	100	1
Cn1c(=O)c2[nH]c(N3CCCCC3)nc2n(C)c1=O	.	2	.	.	1
Cc1ccc2c(COC(=O)CNC(=O)c3ccccc3)cc(=O)oc2c1	-3	0	-4	101	0
CCSc1ncc(/C=N/Nc2ccc(Cl)cc2)n1C	-52	-2	-66	150*	1
SMILES	STAT3 inh	TNF death inh	STAT1 blocker	STAT3 act	zVAD death inh
NC(=O)c1coc(-c2ccccc2)n1	2	0	-4	99	0
C(=C\c1ccco1)/c1ccc2ccccc2n1	.	-11	.	.	1
COc1cc(/C=N/NC(=O)c2cc(-c3cccn3C)n[nH]2)cc(OC)c1OC	-32	-4	1	134*	63
CCC(C)(C)c1ccc(Oc2ccc(N)cc2)cc1	81*	-10	70*	35	0
O=C(Nc1nccs1)c1cc2c(s1)CCCCC2	95*	52*	70*	21	7
COCCn1c(C)cc(C(=O)CSc2nc(C)c(C)c(C)n2)c1C	2	0	9	100	3
O=C(Nc1ccc([N+](=O)[O-])cc1)C(Cc1ccccc1)N1C(=O)c2cccc3cccc(c23)C1=O (centres undefined)	-44	1	0	135*	1
